According to PMC6249066 (Journal of medicinal chemistry, 2018):

Experiments:
human HDAC1 = human HDAC1 (Homo sapiens, UniProt Q13547); experiment: HDAC IC50 profiling, fluorescence-based assay; format: biochemical; details: result in words
human HDAC2 = human HDAC2 (Homo sapiens, UniProt Q92769); experiment: HDAC IC50 profiling, fluorescence-based assay; format: biochemical; details: result in words
human HDAC3 = human HDAC3 (Homo sapiens, UniProt O15379); experiment: HDAC IC50 profiling, fluorescence-based assay; format: biochemical; details: result in words
[1] = test system: primary BCP-ALL cells derived from four therapy-refractory patients; format: cell-based; details: Homo sapiens, read-out: IC50 values, range over four patients
[2] = Cell viability in PBMCs from healthy individuals; format: cell-based; details: human
[3] = test system: trypsin-like proteasome activity; experiment: Cell-based Proteasome-Glo trypsin-like assay
Method in brief: (§1)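 Cell-based Proteasome-Glo kits: a luminogenic peptide substrate is cleaved by the proteasome to aminoluciferin, which Ultra-Glo luciferase consumes to give luminescence proportional to the corresponding protease activity. Luminescence read on a plate reader.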

[4] = test system: caspase-like proteasome activity; experiment: Cell-based Proteasome-Glo caspase-like assay
Method in brief: as §1

[5] = test system: acetyl-α-tubulin, acetyl-Histone H3, PARP in HL-60, SEM and SUP-B15r cells; experiment: Western blotting of cell lysates; format: cell-based; details: 24 h
Method in brief: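 HL-60 and SEM cells (RPMI1640, 10% FCS, 37°C, 5% CO2) and TKI-resistant SUP-B15r cells (McCoy's 5A, 20% FCS) exposed to test compound or reference HDAC/proteasome inhibitors for 24 h. Lysates immunoblotted for acetyl-α-tubulin, acetyl-histone H3, PARP and GAPDH.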

SEM cells [6] = experiment: Proliferation assay; format: cell-based; details: at IC50 or 2x IC50 concentrations
Method in brief: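 SEM cells (RPMI1640, 10% FCS, 37°C, 5% CO2) treated with test compound. Viable cells counted every 24 h by trypan blue exclusion on an automated cell counter.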

SEM cells [7] = experiment: CFU assay; format: cell-based; details: 48 h exposure, colonies counted after 14 days
Method in brief: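 SEM cells pretreated with test compound or control in liquid medium, then seeded in semisolid methylcellulose-based medium that also contains the compound or control. Colonies counted after 14 days.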

[8] = test system: aggresome accumulation in SEM cells; experiment: Aggresome detection assay; format: cell-based; details: 18 h, at inhibitory concentration
Method in brief: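 SEM cells (RPMI1640, 10% FCS, 37°C, 5% CO2) exposed to test compound 18 h, then stained for aggresomes and DNA with a Proteostat aggresome detection kit. Imaged by fluorescence microscopy (63X objective), or analysed by FACS, where the aggresome propensity factor is derived from relative mean fluorescence intensity.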

SEM cells [9] = experiment: Cell cycle analysis; format: cell-based; details: 48 h, dose dependent
Method in brief: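 SEM cells (RPMI1640, 10% FCS, 37°C, 5% CO2) exposed to test compound for 48 h, then permeabilised. DNA stained with propidium iodide and cell cycle distribution read by FACS.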

[10] = test system: peripheral blood derived mononuclear cells (PBMCs); experiment: Cell viability in PBMCs from healthy individuals; format: cell-based; details: PBMCs from healthy individuals
[11] = test system: patients with relapsed or refractory multiple myeloma; details: cited from earlier work

Chain of human HDAC1 (Q13547 whole entry): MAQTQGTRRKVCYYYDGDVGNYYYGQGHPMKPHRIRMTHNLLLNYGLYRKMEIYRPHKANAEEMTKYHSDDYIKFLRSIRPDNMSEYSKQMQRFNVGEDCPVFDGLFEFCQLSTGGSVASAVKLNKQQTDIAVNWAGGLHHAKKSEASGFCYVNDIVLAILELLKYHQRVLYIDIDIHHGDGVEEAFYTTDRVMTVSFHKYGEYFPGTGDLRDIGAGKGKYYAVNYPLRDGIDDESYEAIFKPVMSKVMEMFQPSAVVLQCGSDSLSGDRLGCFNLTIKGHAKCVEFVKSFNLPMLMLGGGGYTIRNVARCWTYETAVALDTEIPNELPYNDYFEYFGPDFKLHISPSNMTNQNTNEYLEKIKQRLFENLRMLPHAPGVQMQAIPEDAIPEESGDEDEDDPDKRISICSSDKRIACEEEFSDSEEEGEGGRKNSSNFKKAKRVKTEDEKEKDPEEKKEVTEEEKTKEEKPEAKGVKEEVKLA
Chain of human HDAC2 (Q92769 whole entry): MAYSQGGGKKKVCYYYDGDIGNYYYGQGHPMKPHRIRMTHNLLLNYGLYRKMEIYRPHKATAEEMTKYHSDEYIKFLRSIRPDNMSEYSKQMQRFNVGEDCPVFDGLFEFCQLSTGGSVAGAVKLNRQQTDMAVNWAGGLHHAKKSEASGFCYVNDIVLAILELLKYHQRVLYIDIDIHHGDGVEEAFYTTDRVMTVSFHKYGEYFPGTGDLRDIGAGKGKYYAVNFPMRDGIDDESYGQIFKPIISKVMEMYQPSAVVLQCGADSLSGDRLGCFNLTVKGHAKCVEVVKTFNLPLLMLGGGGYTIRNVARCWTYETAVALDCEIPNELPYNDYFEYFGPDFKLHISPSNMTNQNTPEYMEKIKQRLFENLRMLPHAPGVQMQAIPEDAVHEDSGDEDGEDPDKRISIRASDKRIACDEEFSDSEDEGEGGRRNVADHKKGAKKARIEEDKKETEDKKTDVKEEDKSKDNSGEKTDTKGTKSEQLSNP
Chain of human HDAC3 (O15379 whole entry): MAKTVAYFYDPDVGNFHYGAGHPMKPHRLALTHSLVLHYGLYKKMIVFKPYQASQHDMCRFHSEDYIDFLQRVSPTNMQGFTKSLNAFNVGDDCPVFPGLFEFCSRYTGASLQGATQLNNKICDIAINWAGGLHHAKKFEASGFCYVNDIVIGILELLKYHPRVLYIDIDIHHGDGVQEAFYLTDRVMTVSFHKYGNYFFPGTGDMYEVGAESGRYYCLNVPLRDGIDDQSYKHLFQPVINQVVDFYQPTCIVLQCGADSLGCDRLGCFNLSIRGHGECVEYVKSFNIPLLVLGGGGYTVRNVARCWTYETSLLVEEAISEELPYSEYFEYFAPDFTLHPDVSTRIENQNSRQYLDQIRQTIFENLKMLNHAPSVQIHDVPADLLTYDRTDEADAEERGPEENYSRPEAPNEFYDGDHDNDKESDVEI
Chain of human HDAC3 (Q9Y618 395-489 partner limits assumed): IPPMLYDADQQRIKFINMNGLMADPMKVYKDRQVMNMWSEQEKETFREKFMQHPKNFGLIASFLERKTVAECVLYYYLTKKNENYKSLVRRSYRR

C[C@H](NC(=O)[C@H](CC(=O)NCC(C)(C)C)NC(=O)c1ccc(C(=O)NO)cc1)C(=O)NCc1ccccc1 [RTS-V5, N^1-((S)-1-(((S)-1-(Benzylamino)-1-oxopropan-2-yl)amino)-4-(neopentylamino)-1,4-dioxobutan-2-yl)-N^4-hydroxyterephthalamide]
activity against HDAC1 (human HDAC1): low activity | activity against HDAC2 (human HDAC2): low activity | activity against HDAC3 (human HDAC3): low activity | IC50 [1]: 1.51 to 5.23 µM | IC50 at 72 h [2]: > 25 µM | inhibition of trypsin-like proteasome activity [3]: unable to inhibit | inhibition of caspase-like proteasome activity [4]: unable to inhibit | expression of cleaved PARP (marker of apoptosis) [5]: upregulated | expression of acetyl-α tubulin and acetyl-histone H3 ([5]; compared to bortezomib): enhanced the expression | proliferation of SEM cells (SEM cells [6]): significantly inhibited | colony forming capacity (SEM cells [7]): significantly reduced | aggresome accumulation [8]: significantly blocked | cell cycle effect (SEM cells [9]): arrested in S phase

O=C(CCCCCCNC(=O)c1cnc(N(c2ccccc2)c2ccccc2)nc1)NO [Ricolinostat]
IC50 against PBMCs, concentration range in words [10]: single-digit micromolar | response rate ([11]; ricolinostat in combination with bortezomib and dexamethasone): 37% | toxicity and clinical responses as single agent ([11]; single agent): neither significant toxicity nor clinical responses

CC(C)C[C@H](NC(=O)[C@H](Cc1ccccc1)NC(=O)c1cnccn1)B(O)O [bortezomib]
IC50 against PBMCs, concentration range in words [10]: submicromolar
